A selection: hits, their analogues and other compounds. The true share with any hit is near 3.7%.
MC4R antagonist = human MC4R antagonism in cAMP assay; MC4R-expressing cells, MTII-stimulated cAMP, LANCE TR-FRET; hit rate 0.48% among 360,000; AID 540295; P32245; inhibition, % at 6.5 µM;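 active = inhibition above its plate's cutoff, the mean of tested wells on that plate plus 3 SD, cut at about 29% in these data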;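 note: 0% = Melanotan II alone and 100% = Melanotan II plus saturating MCL0020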
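material = U2OS cells stably expressing human melanocortin 4 receptor (MC4R) | also added = Melanotan II challenge | dosing = single nominal compound dose of 6.5 µM | detection = TR-FRET with Eu-cAMP and labeled anti-cAMP, 671 nm | replication = singlicate | timing = compound 30 min, challenge 1 h, detection 1 h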
MC4R ag barr = activates human MC4R beta-arrestin recruitment | AID 540308 | U2OS MC4R beta-arrestin complementation, luminescence; percent of melanotan II response, DMSO zero | P32245 | activation, % at 8.9 µM | hit rate 0.98% among 360,000;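 active = activation above a per-plate cutoff, the mean activation of sample wells on that plate plus 3 SD, cut at about 8% in these data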
Exocytosis inh = lytic granule exocytosis inhibition | TALL-104 LAMP-1 surface exposure, flow cytometry; cells stimulated with thapsigargin and PMA | inhibition, % at 10 µM | AID 651702 | hit rate 0.66% among 360,000;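 active = inhibition above about 55%, limit read from the data; inconclusive = no clear call, values can overlap the other calls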
EBI2 antag = EBI2 (human) antagonism | P32249 | EBI2 beta-arrestin recruitment, luminescence, 7a,25-OHC stimulated | inhibition, % at 5 µM | hit rate 0.81% among 360,000; in the data active = inhibition above about 38%;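 note: enzyme fragment complementation signal reports receptor beta-arrestin coupling in cells; 0% = agonist plus DMSO wells and 100% = wells without agonist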
Target sequence (P32249 whole entry, looked up, the tested form may be a part): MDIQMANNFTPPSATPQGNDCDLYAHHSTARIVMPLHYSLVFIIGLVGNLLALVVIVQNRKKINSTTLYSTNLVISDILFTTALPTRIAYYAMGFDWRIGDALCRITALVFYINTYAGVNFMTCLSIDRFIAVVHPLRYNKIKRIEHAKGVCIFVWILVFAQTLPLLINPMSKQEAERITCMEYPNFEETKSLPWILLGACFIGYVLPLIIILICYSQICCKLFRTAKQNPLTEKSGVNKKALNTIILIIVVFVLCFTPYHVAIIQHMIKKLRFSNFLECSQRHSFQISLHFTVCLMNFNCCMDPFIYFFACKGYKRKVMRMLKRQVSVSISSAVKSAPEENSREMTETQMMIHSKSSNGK
Myeloid diff MLP = promotes myeloid progenitor differentiation; ER-HoxA9 myeloid progenitors, lysozyme-GFP differentiation, flow cytometry; calls only at 10 µM; hit rate 1% among 360,000; AID 624256;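 active = normalized GFP-positive differentiation at or above the plate's own cutoff, the solvent-only control mean plus 3 SD; inconclusive = no clear call, values can overlap the other calls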;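 note: cells exposed to compound for four days before flow analysis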
Numbers without * were called inactive; i = inactive; ? = inconclusive; . = not tested or not shown; + = active, no number; ! = not confirmed by another sample.

SMILES	MC4R antagonist	MC4R ag barr	Exocytosis inh	EBI2 antag	Myeloid diff MLP
O=C(N/N=C\c1c(O)ccc2ccccc12)c1cncc(Br)c1	12	-1	80*	7	?
Cc1cccc(N(CC(=O)NCC2CCCO2)C(=O)CCC(=O)Nc2nccs2)c1 (stereo not drawn)	16	0	-3	8	i
CC(NC(=O)CNC(=O)c1cccs1)c1cccc(C(F)(F)F)c1 (stereo not drawn)	6	1	1	3	i
Cc1ccc(SCc2c(C(=O)N/N=C/c3ccccc3)nnn2-c2nonc2N)cc1	5	2	85*	3	i
Cc1ccc(NC(=O)CSc2n[nH]c(-c3cccnc3)n2)cc1Cl	14	-2	16	2	i
COc1cccc(-c2nnc(NC(=O)c3ccc(S(=O)(=O)N4CC(C)OC(C)C4)cc3)o2)c1 (stereo not drawn)	1	-2	3	-6	+
CC1OC(CC(=O)O)CC2=C1C(=O)c1c(O)cccc1C2=O (stereo not drawn)	40*	-3	88*	8	.
CC(C)CCNC(=O)NC(=O)CSc1nnc(-c2ccccc2Br)o1	9	8.4*	-6	-10	i
COc1ccc(CN(C)C(=O)c2ccc(NC(=O)CC3SC(N4CCCCC4)=NC3=O)cc2)c(OC)c1 (stereo not drawn)	-2	-1	-6	-2	i
Cc1ccc(OCCCCN(C)Cc2ccccc2)c(Br)c1	4	2	-2	9	+
CCCCCCCCOC(=O)c1c(CSC(=N)N)n(C)c2cc(Br)c(OC(C)=O)cc12	8	2	72*	22	i
Cc1ccc2c(c1)N(C)/C(=C/c1cccc[n+]1CCO)S2	-3	0	16	-7	+
CCOc1ccc(CC(=O)N/N=C/c2cccnc2)cc1	7	1	-1	-4	i
Cc1ccccc1Oc1nc2c(C)cccn2c(=O)c1/C=C(\C#N)C(=O)NC1CCS(=O)(=O)C1 (stereo not drawn)	2	1	82*	9	i
O=C1CC(c2ccccc2)Sc2ccccc2N1 (stereo not drawn)	-1	-1	-2	-16	i
N#Cc1sc2nc(-c3cccs3)cc(-c3ccc(Cl)cc3)c2c1N	9	5	6	23	i
CCOc1ccc2c(c1)S/C(=C\c1cccs1)C(=O)N2	-1	3	-1	22	i
CC1CN(C(=O)c2cc3cc(F)ccc3[nH]2)CC(C)O1 (stereo not drawn)	4	0	15	-2	i
OC1c2c(F)cccc2N=C2CCCCN21 (stereo not drawn)	12	-1	11	-2	i
CS(=O)(=O)c1ccc(Nc2nc(C(N)Cc3ccc(C(F)(F)F)cc3)cs2)cc1 (stereo not drawn)	11	-1	-3	-12	i
CCN(CC)CCNC(=O)c1ccc(NC(C)=O)cc1	0	-1	-1	-8	+!
COc1ccc(CC(Cc2ccc(OC)c(OC)c2)NC=O)cc1OC	7	-3	1	-3	i
O=C(O)COc1ccccc1/C=N/NC(=O)c1cc2ccccc2cc1O	1	-1	-1	-4	i
CCOC(=O)c1c(C)[nH]c(C)c1C(=O)COC(=O)/C=C/c1ccc(OC(F)F)cc1	-6	-1	-6	15	+
CC(C)n1cnc2c(N(C)c3ccccc3)nc(N(CCN(C)C)Cc3ccccc3)nc21	2	-1	9	17	+
SMILES	MC4R antagonist	MC4R ag barr	Exocytosis inh	EBI2 antag	Myeloid diff MLP
CN(CC(=O)Nc1cc(Cl)ccc1C#N)C1CCS(=O)(=O)C1 (stereo not drawn)	3	0	0	-4	i
c1coc(CNc2c3c(nc4ncnn24)CCCC3)c1	-5	-1	0	4	i
O=C1C2C(C(=O)N1/N=C/c1ccc(N3CCCCC3)o1)C1C=CC2C12CC2 (stereo not drawn)	1	-2	68*	-8	i
Nc1nonc1-n1nnc(C(=O)N/N=C/c2ccccc2)c1CSc1ccc(Cl)cc1	1	9.1*	12	1	i
O=C(NCCN1CCOCC1)c1ccc2c(c1)N(Cc1ccccc1F)C(=O)c1ccccc1S2	6	-2	-2	-9	+
CCN(CC)c1ccc(C(=S)N2CCN(c3ccccc3)CC2)cc1	6	-1	-1	64*	i
CN(c1ccccc1)S(=O)(=O)c1ccc(NC(=O)c2ccccc2)cc1	0	-2	20	-9	i
O=C(NC(=S)Nc1cc(Cl)ccc1O)c1cccc(Br)c1	15	-1	-7	18	+
COC1=C(Nc2ccc(O)cc2)C(=O)c2ccccc2C1=O	-28	-2	-2	-4	+
COc1ccc(NC(=O)Cn2nnc(-c3ccccc3NC(=O)c3ccco3)n2)cc1	-3	-1	-3	4	+
O=C1C(Cl)=C(Nc2ccc(O)cc2)C(=O)c2ccccc21	15	-3	70*	9	?
Nc1ccccc1NC1CCCCC1	4	-1	16	15	+
CCOC(=O)c1[nH]c2ccc(OC)cc2c1NC(=O)c1nonc1C	0	-1	0	-2	i
CCOC(=O)[C@]12CCCC=C1N(CCC1=CCCCC1)C(=O)[C@H](CC(=O)N1CCN(C(=O)C3CC3)CC1)C2	.	.	-7	1	i
COc1cc(C(=O)C(=O)N2CCN(c3ccccc3)CC2)cc2ccccc12	.	.	1	1	i
N=C1c2ccccc2CN1c1ccc(S(=O)(=O)N2CCCCC2)cc1	8	3	1	17	+
COc1ccccc1Nc1cc2cc(Br)ccc2c(=O)[nH]1	-17	0	7	-13	+
O=C(Nc1ccc(S(=O)(=O)N2CCCCC2)cc1)C1CCN(C(=O)c2ccco2)CC1	9	-2	-11	0	+
COC(=O)c1ccc2c(c1)NC(=O)c1ccccc1S2	7	0	-6	7	i
O=C(NCc1cccnc1)/C(=C\c1ccc(-c2cccc(Cl)c2)o1)S(=O)(=O)c1ccccc1	23	0	90*	42*	?
COc1ccc(/C=C2/SC(=S)N(CCCC(=O)Nc3cccc(O)c3)C2=O)cc1	-3	3	97*	12	?
CN(C)c1ccc(N=Cc2ccco2)cc1	-1	-2	9	7	+
Cc1ccc(-n2nnnc2-c2ccccc2)cc1	12	-1	1	-7	i
CC(=O)C(C(c1ccccc1)c1c[nH]c2ccccc12)[N+](=O)[O-] (stereo not drawn)	8	5	-4	-1	i
CC1=CC(C)(C)N(C(=O)CCl)c2ccccc21	1	0	-1	0	i
Cn1c(Cn2cnc3ccccc32)nc2ccccc21	-6	1	-2	-5	i

Screens (PubChem)
